Compounds with a hit are over-represented: about 12% of the library has one in this group of screens.
L major viab – Leishmania major promastigote growth inhibition. Leishmania major promastigotes, resazurin fluorescence viability. inhibition, % at 10 µM. 200,000 tested, 9% active. AID 1063; in the data active = inhibition above about 50%;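 also: promastigotes grown with compound for 44 hours at 28 °C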
Autophagy HCS – autophagy modulation, high-content screen; MEF GFP-LC3 puncta imaging; test concentration mostly 10 µM; calls only at 10 µM (by protocol); 190,000 tested, 0.98% active;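 active = percentage of spot-positive cells more than 3 SD above its plate mean, without a fluorescence outlier flag or 80% toxicity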;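 also: spot-positive cell cutoff set from DMSO-treated cells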
CHOP inhibitor – blocks CHOP induction under ER stress | CHO-K1 CHOP-promoter luciferase, tunicamycin-induced, 15-18 h | inhibition, % at 10 µM | 220,000 tested, 3.8% active;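 active = compounds that reduced the stress-induced luciferase reporter signal by more than about 70% of percent inhibition, limit read from the data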;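 also: 0% = tunicamycin plus vehicle and 100% = wells without tunicamycin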
MT stabilize HCS – microtubule stabilization, imaging screen. HeLa tubulin immunostaining HCS, 24 h; share of cells brighter than vehicle mean+2SD. % tubulin-high responders, % at 10 µM. 200,000 tested, 0.83% active. AID 2205;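 active = plate Z-score above 3 for both tubulin-high and condensed-nucleus cell shares, with cell loss under 80%, at 10 µM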;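 also: anti alpha tubulin signal scored within the nucleus-defined area of each cell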
Dynein cargo inh – blocks dynein driven cargo transport along microtubules. 3617.4 mouse cells, GR-EGFP nuclear translocation imaging; test concentration mostly 20 µM; stimulated with dexamethasone, 1 µM; stronger effect = lower value. 220,000 tested, 0.47% active. AID 1381. z-score, hits read low;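 active = plate z-score of nuclear minus cytoplasmic receptor signal below a set negative limit, without overly bright fluorescence or cell loss, cut at about -3.5 in these data, passing the limit was not always enough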;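 also: z-score of nuclear minus cytoplasmic ring GR-EGFP intensity difference per well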
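medium = tetracycline-free induction medium containing charcoal-stripped FBS | also added = 1.0 µM final dexamethasone stimulus | schedule = 48 h induction, 1 h compound, 30 min dex at 37 °C | technique = fixed, Hoechst-stained cells imaged at 10x for EGFP | measure = GR-EGFP nuclear translocation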
b-catenin transl – alters nuclear translocation of beta-catenin in HeLa cells; immunofluorescence imaging; nuclear translocation activity, % at 5 µM; 190,000 tested, 0.3% active; AID 1665;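 active = nuclear translocation activity above 50% at 5 µM, with a well cell count of 50 or more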;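 also: per-cell ratio of nuclear to cytoplasmic median beta-catenin stain intensity; plate controls were DMSO negative control for no effect and GSK-3 inhibitor IX positive control for full effect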
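Test system: human HeLa cells, native beta-catenin. Compound dosing: 5 µM primary single dose, 0.1% DMSO, 0.02–20 µM confirmation series. Incubation: compound exposure 24 h at 37°C. Detection: beta-catenin immunostaining with DAPI counterstain, 20x imaging, 6 fields/well. Read-out basis: Nuclear/cytoplasmic beta-catenin signal ratio, % activation.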
Starred values were filed as active, the others as inactive; i = inactive; . = not tested or not shown; + = active, no number; ! = repeats disagree.

SMILES	L major viab	Autophagy HCS	CHOP inhibitor	MT stabilize HCS	Dynein cargo inh	b-catenin transl
O=C(c1ccccc1)c1ccc(Sc2ccc([N+](=O)[O-])cc2)cc1	.	.	39	.	0.21	0
CC(C)(C)c1ccc(C(=O)NCC(=O)OCc2ccc([N+](=O)[O-])cc2)cc1	-6	i	46	6	1.3	2
O=C(CSc1cccc[n+]1[O-])c1cc(Cl)ccc1Cl	99*	i	-68	2	-2.1	1
O=C(Nc1nc2cc3c(cc2s1)OCCO3)c1cccc(N2C(=O)CCC2=O)c1	55*	i	11	4	-0.82	-2
CC(=O)O[C@@]12CO[C@@H]1C[C@H](O)[C@@]1(C)C(=O)[C@H](O)C3=C(C)[C@@H](OC(=O)[C@H](O)[C@@H](NC(=O)OC(C)(C)C)c4ccccc4)C[C@](O)([C@@H](OC(=O)c4ccccc4)[C@H]21)C3(C)C	.	.	45	.	.	77*
CC(=N)c1c(O)c2ccccc2oc1=O	.	.	-31	.	0.15	1
S=C(NCCc1ccccc1)N/N=C/c1c(Cl)cccc1Cl	-8	i	26	3	-0.051	-2
COc1ccc(Nc2nc(NCC3CCCO3)nc(N)c2[N+](=O)[O-])cc1 (stereo not given)	.	.	17	.	-0.15	-2
CC1(C)CC2CC(C)(CN2C(=O)c2ccc([N+](=O)[O-])cc2[N+](=O)[O-])C1 (stereo not given)	52*	i	-7	2	-0.84	-2
CCCCOCCCNc1ncnc2c1[nH]c1ccccc12	80*	i	85*	2	0.13	-1
CSCC[C@H](NC(=O)COc1ccc(Cl)cc1)c1nc2ccccc2[nH]1	10	i	15	3	-0.23	-1
COc1ccc(NC(=O)N2CCC(c3nc4ccccc4[nH]3)CC2)cc1	-2	i	-1	4	0.03	0
CCN1CC(C)C(O)(c2ccccc2)CC1C (stereo not given)	79*	i	6	1	2.7	-2
OCCC1CN(Cc2cnc(-c3ccccc3)s2)CCN1C1CCCC1 (stereo not given)	80*	i	14	1	0.45	-1
CCOC(=O)N1CCN(CCC(=O)Nc2cc(OC)cc(OC)c2)CC1	52*	i	8	3	0.61	0
CC1CCN(c2nc(Cl)nc(Nc3ccc([N+](=O)[O-])cc3)n2)CC1	23	i	-6	3	-1.1	1
Cc1oc(-c2cc3c(cc2Cl)OCO3)nc1CN1CCCC1c1ccc(F)cc1 (stereo not given)	16	i	66	3	-0.88	0
CCOc1ccccc1OCCOCCN1CC(C)OC(C)C1 (stereo not given)	63*	i	33	3	-0.29	0
CCN1CCN(CCOc2ccccc2OCc2ccccc2)CC1	9	i	7	2	0.5	-1
Brc1ccc(Oc2ncc(CN3CCOCC3)s2)cc1	90*	i	-28	3	-0.34	.
Clc1ccc(-c2nn3c(-c4ccccn4)nnc3s2)c(Cl)c1	.	.	.	.	.	-3
O=C(Nc1ccc(-n2cccc2)cc1)C1CC1	2	i	2	6	0.24	-2
Cc1ccc(/C=C2/Sc3ccccc3N(CC(=O)NCCCOC(C)C)C2=O)cc1	8	i	50	5	1.2	1
O=C(/C=C/c1ccccc1)c1ccc2c3c(cccc13)CC2	71*	i	-49	2	-0.84	-1
COc1ccc(-c2[nH]ncc2N=Nc2ccccc2)cc1	12	i	73*	19*	-0.33	89*
SMILES	L major viab	Autophagy HCS	CHOP inhibitor	MT stabilize HCS	Dynein cargo inh	b-catenin transl
Cc1ccc([N+](=O)[O-])cc1NC(=S)NC(=O)c1cccs1	-7	i	61	9	-0.33	2
O=S(=O)(Cc1ccccc1Cl)N1CCN(Cc2ccc3c(c2)OCO3)CC1	96*	i	8	4	-0.0082	.
c1cncc(-c2nc(N3CCCCCC3)c3ccccc3n2)c1	31	i	34	4	-0.68	-6
O=C(CSc1nnc(-c2cccs2)n1-c1ccccc1)Nc1ccccc1	0	i	34	3	-1.1	0
CCN(CC)C(=O)C1CCN(CC2CC=CCC2)CC1 (stereo not given)	84*	i	-4	1	0.12	0
CCCCSc1nc2c(cnn2-c2ccc(C)c(C)c2)c(=O)[nH]1	12	+	14	5	3.3	.
O=S(=O)(N/N=C\C=C\c1ccccc1)c1ccccc1	51*	i	.	1	-0.23	.
COc1ccc(-c2nnc(SC(C)C(=O)Nc3nccs3)n2-c2ccccc2)cc1OC (stereo not given)	54*	i	21	4	-0.43	-3
CCN(CCCNC(=O)CCCn1c(=O)[nH]c2ccccc2c1=O)c1cccc(C)c1	22	i	31	2	-0.58	-4
Cc1cc(C)n2nc(CCCCc3nc4nc(C)cc(C)n4n3)nc2n1	-3	i	-11	2	-0.68	0
O=C(C1=C[C@H](c2ccc3c(c2)OCO3)C[C@H](OCc2ccc(CO)cc2)O1)N1CCCCCCC1	61*	i	2	4	2.1	-1
O=C(c1ccccc1)N1CCN(CC(O)COC2CCCCC2)CC1 (stereo not given)	-3	i	11	6	0.58	-1
Cc1cccc(CSCc2ccc(C(=O)NC3CCCC3)o2)c1	8	i	8	3	1.9	0
CCOC(=O)N1CCN(C(=O)COc2ccc(S(=O)(=O)NC(C)C)cc2)CC1	.	.	.	.	.	-1
CCOC(=O)C1(Cc2ccc(OC)cc2)CCN(C(=O)c2ccoc2C)CC1	27	i	13	2	0.12	0
CC1(C)Cc2c(sc3c2C2=NCCN2C=N3)CS1	6	i	0	1	0.6	.
S=C1SCN(Cc2cccnc2)CN1Cc1ccccc1	72*	i	-109	5	-1.2	0
Cc1cc(C)c(S(=O)(=O)N2CCCOC2CNC(=O)C(=O)NCCc2c[nH]c3ccccc23)c(C)c1 (stereo not given)	93*	i	36	2	0.023	1
Cc1cc([N+](=O)[O-])nn1CCCC(=O)Nc1c(C)n(C)n(-c2ccccc2)c1=O	-4	i	16	2	0.46	2
O=C1/C(=C/c2ccccc2O)SC(=S)N1Cc1cccnc1	88*	i	6	2	0.29	0
COc1ccccc1NS(=O)(=O)c1ccc(C)c(NC(=O)NCCCl)c1	.	.	26	.	0.85	0
CN(C)c1ccc(-c2ccc([C@H]3[C@@H]4C=CCC[C@@]4(C)C(=O)N3Cc3ccccc3)c(F)c2)cc1	.	.	39	.	0.5	1

Assay outcomes as filed in PubChem.
